Published values from different studies.
Protocols differ between the studies behind these lines.
Technique: competition with immobilised ligand
RPS6KA2 N-terminal kinase domain: Ribosomal protein S6 kinase alpha-2, N-terminal kinase domain (RPS6KA2, Homo sapiens, UniProt Q15349)
RPS6KA2 C-terminal kinase domain: Ribosomal protein S6 kinase alpha-2, C-terminal kinase domain (RPS6KA2, Homo sapiens, UniProt Q15349)

| Structure (SMILES) | target | assay | conditions | remaining binding [%] |
| --- | --- | --- | --- | --- |
| CN(CCCC(F)(F)F)c1nccc(-c2cnn3ncccc23)n1 | RPS6KA2 N-terminal kinase domain | binding | 1 µM | 86 |
| C=CC(=O)N1CCC(C(=O)NCC(=O)N2CCN(c3nc(-c4cnc(N)nc4C(F)F)nc(N4CCOCC4)n3)CC2)CC1 | RPS6KA2 C-terminal kinase domain | binding | 1 µM | 93 |
| C[C@@H](c1ccc(-n2cnc3c(N)ncnc32)cc1)N1CCc2nn(C)c(Cc3ccccc3)c2C1=O | RPS6KA2 C-terminal kinase domain | binding | 0.1 µM | 78 |
| CN(C)c1nccc(-c2cnc3ncccn23)n1 | RPS6KA2 N-terminal kinase domain | binding | 1 µM | 83 |
| CCS(=O)(=O)c1cc2cc(C[C@](O)(CC(C)(C)c3ccc(F)cc3C(N)=O)C(F)(F)F)[nH]c2cn1 | RPS6KA2 C-terminal kinase domain | cell-free assay | 1 µM | 81 |
| O=C(c1ccc(Nc2ncc(Cl)c(-c3ccc(Cl)s3)n2)cc1)N1CCC(N2CCCC2)CC1 | RPS6KA2 N-terminal kinase domain | binding | 1 µM | 100 |
| COc1ccnn2ncc(-c3ccnc(N(C)C)n3)c12 | RPS6KA2 C-terminal kinase domain | binding | 1 µM | 100 |
| O=C(c1ccc(Nc2ncc(Cl)c(-c3cc4ccccc4s3)n2)cc1)N1CCC(N2CCCC2)CC1 | RPS6KA2 C-terminal kinase domain | binding | 1 µM | 100 |
| CCN1CCN(Cc2ccc(C(=O)Nc3ccc(C)c(Oc4ccc5c(c4)CC(=O)N5)c3)cc2C(F)(F)F)CC1 | RPS6KA2 N-terminal kinase domain | binding | 1 µM | 100 |
| CNC(=O)[C@@H]1CC[C@@H](n2c(-c3ccc4cnccc4c3)nc3ccc(C(=O)NCc4cccc(C(N)=O)c4)cc32)C1 | RPS6KA2 C-terminal kinase domain | binding | 1 µM | 91 |
| CCOCCn1cc(C(=O)Nc2ccc(-n3nc(-c4cccnc4)cc3C(F)(F)F)cn2)ccc1=O | RPS6KA2 N-terminal kinase domain | cell-free assay | 1 µM | 84 |
| Cc1cnn2ncc(-c3ccnc(N(C)C)n3)c2c1 | RPS6KA2 C-terminal kinase domain | binding | 1 µM | 100 |
| O=S(=O)(NC1CCC(c2cc(F)ccc2F)(S(=O)(=O)c2ccc(Cl)cc2)CC1)C(F)(F)F (stereo not drawn) | RPS6KA2 C-terminal kinase domain | cell-free assay | 1 µM | 95 |
| COc1cnc(Nc2cccc(S(N)(=O)=O)c2)nc1N1CCN(c2ccccc2)C(=O)C1 | RPS6KA2 C-terminal kinase domain | binding | 1 µM | 100 |
| COc1ccc2cc(OCC3(C(=O)O)CN(C(=O)c4ccc(F)cc4)C3)ccc2c1 | RPS6KA2 C-terminal kinase domain | cell-free assay | 1 µM | 100 |
| Cc1cnc(Nc2ccc(C(=O)N3CCC(N4CCCC4)CC3)cc2)nc1-c1cc2ccccc2s1 | RPS6KA2 C-terminal kinase domain | binding | 1 µM | 95 |
| CN(c1nccc(-c2cnn3ncccc23)n1)C1CC1 | RPS6KA2 C-terminal kinase domain | binding | 1 µM | 100 |

| Structure (SMILES) | target | assay | conditions | remaining binding [%] |
| --- | --- | --- | --- | --- |
| O=C(NCCCN1CCOCC1)c1ccc(Nc2nccc(-c3cc4ccccc4s3)n2)cc1 | RPS6KA2 N-terminal kinase domain | binding | 1 µM | 100 |
| CO[C@H]1CC[C@H](CNc2ccc(S(=O)(=O)NC(=O)c3ccc(N4CCN(CC5=C(c6ccc(Cl)cc6)CC(C)(C)CC5)CC4)cc3Oc3cnc4[nH]ccc4c3)cc2[N+](=O)[O-])CC1 | RPS6KA2 N-terminal kinase domain | cell-free assay | 1 µM | 97 |
| O=C(NCC1CCOCC1)c1n[nH]cc1NC(=O)c1c(F)cccc1F | RPS6KA2 C-terminal kinase domain | binding | 1 µM | 100 |
| FC(F)(F)Oc1cccc(-c2cnc3ccc(-c4ccncc4)nn23)c1 | RPS6KA2 C-terminal kinase domain | binding | 5 µM | 82 |
| N[C@@H]1CCN(c2nccc(-c3cnn4ncccc34)n2)C1 | RPS6KA2 C-terminal kinase domain | binding | 1 µM | 100 |
| CN1CCN(c2cnc3c(C4CCN(C(=O)c5ccc(OC(F)(F)F)cc5N)CC4)ncnc3c2)CC1 | RPS6KA2 C-terminal kinase domain | cell-free assay | 1 µM | 100 |
| O=C(c1ccc(Nc2nccc(-c3cc4ccccc4s3)n2)cc1)N1CCC(N2CCCC2)CC1 | RPS6KA2 C-terminal kinase domain | binding | 1 µM | 74 |
| COc1cnc(Nc2cccc(S(N)(=O)=O)c2)nc1N1CCN(c2ccccc2)CC1 | RPS6KA2 N-terminal kinase domain | binding | 1 µM | 93 |
| Nc1ncc2c(n1)-c1c([nH]c3ccc(C#CC4CC4)cc13)CCCC2 | RPS6KA2 C-terminal kinase domain | binding | 1 µM | 92 |
| Cc1c(NC(=O)c2cc(C(N)=O)nc3cc(F)ccc23)c(C(F)(F)F)nn1Cc1ccc(C#N)cc1 | RPS6KA2 C-terminal kinase domain | cell-free assay | 1 µM | 86 |
| c1cncc(-c2cccc(Nc3nccc(NC4CCCCC4)n3)c2)c1 | RPS6KA2 C-terminal kinase domain | binding | 10 µM | 100 |
| O=C(Nc1c[nH]nc1C(=O)NC1CCNCC1)c1cc(F)cc(F)c1 | RPS6KA2 N-terminal kinase domain | binding | 1 µM | 100 |
| O=C(NCCCN1CCOCC1)c1ccc(Nc2ncc(Cl)c(-c3ccc(Cl)s3)n2)cc1 | RPS6KA2 N-terminal kinase domain | binding | 1 µM | 100 |
| Nc1cnc(N2CCc3cc(S(=O)(=O)Nc4c(F)cc(Cl)cc4F)cc(N4CCCC4=O)c32)nc1 | RPS6KA2 N-terminal kinase domain | cell-free assay | 1 µM | 88 |
| C[C@@H]1CCN(c2nccc(-c3cnn4ncccc34)n2)C1 | RPS6KA2 N-terminal kinase domain | binding | 1 µM | 79 |
| COc1ncc2cc3ccccc3nc2c1C#N | RPS6KA2 C-terminal kinase domain | cell-free assay | 5 µM | 94 |
